Measured values taken from ChEMBL document CHEMBL3593200, “NO-donor thiacarbocyanines as multifunctional agents for Alzheimer's disease” (Bioorg Med Chem, 2015).
Calls of active or inactive are those of the source. No cut-off for these calls is given here.

Key:
[1] = target: Soluble guanylate cyclase (Homo sapiens) (UniProt Q02153+O75343+P33402+Q02108); experiment: Activation of sGC in human hCMEC/D3 cells assessed as production of cGMP per million cells using [3H]-cGMP after 1 hr by liquid scintillation counting; type: cell-based; conditions: CMEC/D3
Method in brief: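 hCMEC/D3 cells (1×10^6, collagen-coated wells, supplemented EBM-2, 37°C, 5% CO2) switched to Hepes-Ca2+ buffer pH 7.4 with 1 mM IBMX. Exposed 1 h at 37°C to 0.1, 1, 5 or 10 μM; SNP 1 mM as reference NO donor. Ethanol-permeabilized, residue taken up in Tris-EDTA pH 8. cGMP quantified by [3H]-cGMP competitive radioimmunoassay with scintillation counting against a [3H]-cGMP titration curve; expressed as pmol/10^6 cells. Mean ± SEM, one-way ANOVA.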

[2] = Cytotoxicity against human hCMEC/D3 cells at 10 to 20 uM after 18 hrs by lactate dehydrogenase assay; type: cell-based; conditions: hcmec/d3, 18 h
[3] = Cytotoxicity against human hCMEC/D3 cells up to 1 uM after 18 hrs by lactate dehydrogenase assay; type: cell-based; conditions: hcmec/d3, 18 h
[4] = target: T1, Amyloid-beta precursor protein (Homo sapiens, UniProt P05067); experiment: Inhibition of Amyloid beta (1 to 40) (unknown origin) aggregation assessed as amount of fibrils formation at 100 uM after 2 hrs by thioflavin T based spectrofluorimetric method
Method in brief: (§1)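 Aβ40 pretreated in HFIP to remove preaggregates, then 30 μM peptide incubated 2 h at room temperature with inhibitor in PBS pH 7.4 (2% HFIP, 5% DMSO). ThT (3 μM, in 50 mM phosphate pH 6.0) fluorescence read at ex 450/em 486 nm. Inhibition = 100 − [(Fi−Fb)/F0×100]. IC50 from 5–7 concentrations in triplicate, ≥3 independent experiments, nonlinear regression; weaker compounds given as % inhibition ± SE at 100 μM.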

[5] = target: Microtubule-associated protein tau (Homo sapiens) (UniProt P10636); experiment: Inhibition of wild type human recombinant tau 2N4R aggregation assessed as reduction of formation rate and number of aggregates at 1 uM after 5 days using Congo Red staining
Method in brief: (§2)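 Recombinant human tau 2N4R, expressed in E. coli BL21(DE3), used at 8 μM with 300 μg/mL heparin in 35 mM MES pH 7.4, 1 mM DTT at 37°C, alone or with compound at 1 μM (final). Aliquots taken at 2 and 5 days, stained with Congo Red and examined under polarized light; also negatively stained with uranyl acetate for EM at 30,000 magnification.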

[6] = target: Microtubule-associated protein tau (Homo sapiens) (UniProt P10636); experiment: Inhibition of wild type human recombinant tau 2N4R aggregation assessed as reduction of formation rate and number of aggregates at 1 uM after 48 hrs using Congo Red staining; method in brief: as §2
[7] = target: T1, Amyloid-beta precursor protein; experiment: Inhibition of Amyloid beta (1 to 42) (unknown origin) aggregation assessed as amount of fibrils formation after 5 days by thioflavin T based spectrofluorimetric method
[8] = target: T1, Amyloid-beta precursor protein; experiment: Inhibition of Amyloid beta (1 to 40) (unknown origin) aggregation assessed as amount of fibrils formation after 2 hrs by thioflavin T based spectrofluorimetric method; method in brief: as §1
Brain = experiment: Synaptic plasticity activity in hippocampal brain slices of C57BL/6 mouse assessed as protection against amyloid beta (1 to 42)-induced long-term potentiation inhibition after 20 mins; type: functional; design: scale not given: the % may be the effect or the level left
Method in brief: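 Hippocampal slices (400 μm) from 30-day-old male C57BL/6 mice, recovered at 32°C in ACSF. Oligomerized Aβ42 (final 200 nM) was mixed with compound (final 2 μM), pre-incubated 30 min, then perfused 20 min before HFS. Schaffer collateral stimulation; CA1 fEPSP peak amplitude recorded 60 min post-HFS. LTP taken as mean over 55–60 min as % of baseline. Mean ± SEM, unpaired t-test.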

Microtubule-associated protein tau (Homo sapiens), sequence (P10636 whole entry): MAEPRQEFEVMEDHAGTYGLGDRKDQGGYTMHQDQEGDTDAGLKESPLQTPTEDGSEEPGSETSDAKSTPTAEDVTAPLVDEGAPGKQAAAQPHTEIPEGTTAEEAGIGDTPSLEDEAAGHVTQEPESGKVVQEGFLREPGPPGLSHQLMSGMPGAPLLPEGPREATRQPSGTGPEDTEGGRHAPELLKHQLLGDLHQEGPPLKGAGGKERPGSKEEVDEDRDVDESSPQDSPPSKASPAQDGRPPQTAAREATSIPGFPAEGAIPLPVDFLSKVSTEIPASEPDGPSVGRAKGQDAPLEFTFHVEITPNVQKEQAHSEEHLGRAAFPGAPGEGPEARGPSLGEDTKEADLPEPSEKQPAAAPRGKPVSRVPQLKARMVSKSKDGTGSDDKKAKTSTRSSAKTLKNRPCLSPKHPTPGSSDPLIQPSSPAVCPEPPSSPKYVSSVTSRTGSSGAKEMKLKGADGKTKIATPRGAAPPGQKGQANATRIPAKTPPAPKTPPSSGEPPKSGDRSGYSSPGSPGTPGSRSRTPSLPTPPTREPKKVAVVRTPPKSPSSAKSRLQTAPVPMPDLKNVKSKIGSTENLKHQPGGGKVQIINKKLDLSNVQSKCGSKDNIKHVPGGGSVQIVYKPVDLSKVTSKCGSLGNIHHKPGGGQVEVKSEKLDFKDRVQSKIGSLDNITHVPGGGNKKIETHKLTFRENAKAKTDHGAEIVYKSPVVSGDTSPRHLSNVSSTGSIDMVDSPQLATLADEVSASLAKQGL
T1 sequence (P05067 whole entry): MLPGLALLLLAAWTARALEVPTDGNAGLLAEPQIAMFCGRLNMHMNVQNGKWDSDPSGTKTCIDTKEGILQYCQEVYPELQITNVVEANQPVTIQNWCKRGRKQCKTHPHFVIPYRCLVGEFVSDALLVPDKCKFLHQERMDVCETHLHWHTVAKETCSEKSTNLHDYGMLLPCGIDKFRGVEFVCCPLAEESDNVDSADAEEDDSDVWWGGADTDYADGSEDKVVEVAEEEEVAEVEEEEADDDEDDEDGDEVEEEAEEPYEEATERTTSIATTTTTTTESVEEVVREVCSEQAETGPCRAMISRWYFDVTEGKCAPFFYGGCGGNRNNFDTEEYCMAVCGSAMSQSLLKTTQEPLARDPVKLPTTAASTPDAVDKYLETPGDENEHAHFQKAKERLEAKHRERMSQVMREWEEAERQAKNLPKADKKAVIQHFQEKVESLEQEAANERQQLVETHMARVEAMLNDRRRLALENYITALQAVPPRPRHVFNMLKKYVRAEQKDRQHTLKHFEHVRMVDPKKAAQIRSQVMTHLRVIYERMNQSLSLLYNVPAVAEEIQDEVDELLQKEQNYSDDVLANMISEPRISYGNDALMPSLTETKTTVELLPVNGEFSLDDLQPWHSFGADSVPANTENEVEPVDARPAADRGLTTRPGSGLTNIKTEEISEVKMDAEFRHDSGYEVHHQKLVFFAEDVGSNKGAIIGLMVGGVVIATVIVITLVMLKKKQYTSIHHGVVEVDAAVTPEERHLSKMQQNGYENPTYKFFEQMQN

SMILES | Activity [1] | Activity [2] | Activity [3] | inhibition [4] [%] | inhibition [5] | inhibition [6] | IC50 [7] [µM] | IC50 [8] [µM] | Activity (Brain) [%] | inhibition [8]
CCN1/C(=C/C=C/c2sc3ccc(OCc4no[n+]([O-])c4C(N)=O)cc3[n+]2CC)Sc2ccc(OCc3no[n+]([O-])c3C(N)=O)cc21.O=S(=O)([O-])C(F)(F)F | Dose-dependent effect | Non-toxic | Non-toxic | 17 |  |  |  |  |  | 
CCN1/C(=C/C=C/c2sc3ccc(OCCCO[N+](=O)[O-])cc3[n+]2CC)Sc2ccc(OCCCO[N+](=O)[O-])cc21.O=S(=O)([O-])C(F)(F)F | Dose-dependent effect | Non-toxic | Non-toxic | 26 | Active | Active |  |  |  | 
CCCOc1ccc2c(c1)N(CC)/C(=C/C=C/c1sc3ccccc3[n+]1CC)S2.[I-] | Dose-dependent effect | Non-toxic | Non-toxic |  |  |  | 0.8 | 7 |  | 
CCN1/C(=C/C=C/c2sc3ccccc3[n+]2CC)Sc2ccccc21.[I-] |  | Non-toxic | Non-toxic |  |  |  | 3.3 | 3.1 | 34.7 | 
CCN1/C(=C/C=C/c2sc3ccccc3[n+]2CC)Sc2ccc(Oc3no[n+]([O-])c3-c3ccccc3)cc21.[I-] | Dose-dependent effect | Non-toxic | Non-toxic |  | Active | Active | 1.6 | 1.8 | 90.8 | 
CCN1/C(=C/C=C/c2sc3ccccc3[n+]2CC)Sc2ccc(OCCCO[N+](=O)[O-])cc21.[I-] | Dose-dependent effect | Non-toxic | Non-toxic |  | Active | Active | 7.7 | 8.1 | 69.3 | 
CCN1/C(=C/C=C/c2sc3ccccc3[n+]2CC)Sc2ccc(Oc3no[n+]([O-])c3S(=O)(=O)c3ccccc3)cc21.[I-] | Dose-dependent effect | Non-toxic | Non-toxic |  | Active | Active |  | 21 |  | 
CCCOc1ccc2c(c1)N(CC)/C(=C/C=C/c1sc3ccc(OCCC)cc3[n+]1CC)S2.[I-] | Dose-dependent effect | Non-toxic | Non-toxic |  |  |  |  |  |  | inactive
CCN1/C(=C/C=C/c2sc3ccccc3[n+]2CC)Sc2ccc(OCc3no[n+]([O-])c3C(N)=O)cc21.[I-] | Dose-dependent effect | Non-toxic | Non-toxic | 26 |  |  |  |  |  | 
CN(C)c1ccc2nc3ccc(=[N+](C)C)cc-3sc2c1 |  |  |  |  |  |  |  | 4.5 |  | 
